According to ChEMBL document CHEMBL1268859, “Diarylheptanoids from the Rhizomes of Curcuma kwangsiensis” (J Nat Prod, 2010):
pIC50: −log10 of the molar value.

Tested on: RAW264.7
Test: Antiinflammatory activity in mouse RAW264.7 cells assessed as inhibition of LPS-induced NO production by MTT assay
Format: functional, cell-based
Settings: in the assay text read “Griess assay” for “MTT assay”
Outline: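 RAW 264.7 mouse macrophages in RPMI 1640 with 10% heat-inactivated FBS, penicillin and streptomycin, seeded 1 × 10⁵ cells/well, adhered 2 h at 37 °C, 5% CO₂. Stimulated with LPS 1 µg/mL for 24 h with or without test agents at various concentrations (DMSO, 0.2% v/v final). Supernatant nitrite read with Griess reagent against a nitrite standard line. MTT viability after 24 h.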

Oc1ccc(CCCC[C@H](O)CCc2ccc(O)c(O)c2)cc1
pIC50: 5.23

O=C(CCCCc1ccc(O)cc1)CCc1ccc(O)cc1
pIC50: 5.25

O=C(/C=C/C=C/c1ccc(O)cc1)CCc1ccc(O)cc1
pIC50: 5.32

Oc1ccc(/C=C/CC[C@@H](O)CCc2ccc(O)c(O)c2)cc1
pIC50: 4.69

COc1ccc2c(c1)c(CC(=O)O)c(C)n2C(=O)c1ccc(Cl)cc1 [INDOMETHACIN]
pIC50: 4.89

Oc1ccc(CCCC[C@@H](O)CCc2ccc(O)c(O)c2)cc1
pIC50: 5.02

Oc1ccc(CC[C@H](O)CC/C=C/c2ccccc2)cc1O
pIC50: 5.13

O=C(CC/C=C/c1ccc(O)cc1)CCc1ccc(O)cc1
pIC50: 5.05

COc1cc(CCC(=O)/C=C/CCc2ccc(O)cc2)ccc1O
pIC50: 5.57

Oc1ccc(/C=C/CC[C@H](O)CCc2ccc(O)cc2)cc1
pIC50: 5.01

CC(=O)O[C@@H](CCCCc1ccc(O)cc1)CCc1ccc(O)c(O)c1
pIC50: 4.31

CC(=O)O[C@H](CC/C=C/c1ccc(O)cc1)CCc1ccc(O)c(O)c1
pIC50: 4.81

C[C@]12CCC(=O)C=C1CC[C@@H]1[C@@H]2[C@@H](O)C[C@@]2(C)[C@H]1CC[C@]2(O)C(=O)CO [HYDROCORTISONE]
pIC50: 4.39

Oc1ccc(/C=C/CC[C@H](O)CCc2ccc(O)c(O)c2)cc1
pIC50: 4.38

Oc1ccc(CC[C@@H](O)CC/C=C/c2ccccc2)cc1O
pIC50: 5.41

CC(=O)O[C@@H](CC/C=C/c1ccc(O)cc1)CCc1ccc(O)c(O)c1
pIC50: 5.18

O=C(CC/C=C/c1ccccc1)CCc1ccc(O)cc1
pIC50: 5.16

COc1cc(CCC(=O)CCCCc2ccc(O)cc2)ccc1O
pIC50: 4.97

Oc1ccc(/C=C/CC[C@@H](O)CCc2ccc(O)cc2)cc1
pIC50: 4.79

CC(=O)O[C@H](CCCCc1ccc(O)cc1)CCc1ccc(O)c(O)c1
pIC50: 4.55
